From PubChem BioAssay come the findings set out here.

Active and inactive are the calls of the source.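 The calls were made as follows, unless noted: active = a full or partial loss of lipid-probe fluorescence in the fish gall bladder, intestine or both, judged by eye; inactive = no fluorescence loss, or compound toxic to the fish.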

Assay [1] in a line: inhibitors of TNFa-induced NFkB p65 translocation, primary screen, imaging, HUVEC, MLSMR starter and 10KST1 sets (AID 438;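 active = inhibition above 20% together with a positive visual image hit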;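 also: compound added about 3h40 before a 20 min TNFalpha stimulation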;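 as to inhibition: signal is the nuclear over cytoplasmic p65 intensity ratio per well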). The following applies: HUVEC TNFa-induced p65 nuclear translocation; cell count: measured here: nuclei count (cytotoxicity indicator), at 2.08 µM; inhibition: at 2 µM, stronger effect = higher value, 0% TNFa-plus-vehicle, 100% no-TNFa wells.
Assay [2] can be described thus: endothelial E-selectin expression blockers – imaging, HUVEC, immunofluorescence, MLSMR starter and 10KST1 sets, primary screen (AID 487;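 active = visually confirmed hit in the image check and inhibition above 20%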;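 as to inhibition: signal is fraction of cell area covered by stained E-selectin grains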;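 as to nuclei count: 100% = median nuclei count of all wells on the same plate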). As to conditions: HUVEC TNFalpha-induced E-selectin immunofluorescence imaging, at 2 µM; inhibition: stronger effect = higher value; nuclei count: measured here: cell number, toxicity.
Assay [3] is described as follows: Primary imaging screen for DUSP6 inhibitors that restore phospho-Erk in transfected HeLa cells, chemical complementation (AID 609;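 active = compounds giving at least 50% inhibition in the cell-based MKP-3 phosphatase rescue imaging test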;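 as to inhibition: phospho-Erk level distribution per well compared with pooled transfected vehicle control wells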). The following applies: HeLa MKP-3 transfected, phospho-Erk imaging KS statistic, at 10 µM, cells stimulated with TPA for 15 min.
Assay [4] has as its target Dual specificity protein phosphatase 6 (Homo sapiens) (UniProt Q16828). The assay is described as above. As to conditions: HeLa MKP-3 transfected, phospho-Erk imaging KS statistic; at 10 µM; stronger effect = higher value; cells stimulated with TPA for 15 min.
The target of assay [5] is Voltage-gated potassium channel subunit beta-2 (Rattus norvegicus) (UniProt P62483). Put plainly: inhibitors of rat Kvbeta2 reductase activity – biochemical, NADPH fluorescence, primary screen (AID 622;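 active = fluorescence slope higher than the sample average by over 3 SD, cut at about -0.22 in these data, passing the limit was not always enough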;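 also: slope of raw intensity against log time taken from 70 to 1610 s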). The following applies: recombinant KvBeta, 4-cyanobenzaldehyde reduction, at 10 µM, stronger effect = higher value.
Assay [6] shares this target. Put plainly: enhancers of rat Kvbeta2 NADPH turnover – biochemical, NADPH fluorescence, primary screen (AID 623;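 active = NADPH fluorescence slope more negative than the mean of all samples by about 3 SD, 99.7% confidence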;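 also: fluorescence intensity change per second fitted from 20 to 320 s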). The following applies: Recombinant KvBeta, NADPH fluorescence decrease slope, 10 min; at 10 µM; stronger effect = lower value.
The target in assay [7] is Alpha-2C adrenergic receptor (Homo sapiens) (UniProt P18825). Put plainly: compounds altering alpha2C-coupled GIRK flux – cell-based, HEK293 alpha2C/GIRK1/2, thallium flux, primary screen (AID 624;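 active = fluorescence slope after compound addition differing from the mean of all screened samples at 99.7% confidence, in either direction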;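 also: slope of fluorescence ratio to pre-addition baseline per second over 15 to 24 s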). The following applies: thallium flux BTC fluorescence, at 10 µM, actives lie on both sides.
Assay [8] can be described thus: inhibitors of larval lipid processing in zebrafish, primary screen, whole organism, PED6 fluorescence, gall bladder and intestine (AID 686).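 Also: larvae 5 to 7 days old with five fish per well; signal comes from phospholipase A2 cleavage of quenched PED6 carried via bile; overnight exposure to compound and PED6 before scoring.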 The following applies: Zebrafish larvae PED6 lipid processing, fluorescence scoring; screened at 20 µM (by protocol). The gist of the method:
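Doses: 20 µM single dose. Test system: live zebrafish larvae aged 5-7 days, whole organism. Quantity: five larvae per well. Measured by: By-eye fluorescence microscopy. Reagent: ingested quenched lipid PED6 at 100 nM. Read-out: visual per-well fluorescence inhibition score. Times: overnight exposure of larvae to compound plus PED6.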

Assay [9] is described as follows: loss of swimming-algae plug formation – whole organism, Chlamydomonas reinhardtii, WT vs cilia-less mutant, absorbance, 96-well, primary screen (AID 463189;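 active = inhibition at or above 50% relative to wild type and mutant plate controls; inactive = inhibition below 50%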;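 also: 0% = wild type cc124 cells in DMSO and 100% = ciliumless bld1 mutant cells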). As to conditions: Chlamydomonas reinhardtii gravitaxis, OD600 absorbance, 2 days; at 10 µM; stronger effect = higher value.
Where [10] appears, read: measured here: cell density z-score.
The mark [11] stands for this setting: measured here: nuclear c-Myc green intensity z-score.
Setting [12] is: measured here: nuclear pErk red intensity z-score, stronger effect = higher value.

Sequence of Dual specificity protein phosphatase 6 (Homo sapiens) (Q16828 whole entry, looked up): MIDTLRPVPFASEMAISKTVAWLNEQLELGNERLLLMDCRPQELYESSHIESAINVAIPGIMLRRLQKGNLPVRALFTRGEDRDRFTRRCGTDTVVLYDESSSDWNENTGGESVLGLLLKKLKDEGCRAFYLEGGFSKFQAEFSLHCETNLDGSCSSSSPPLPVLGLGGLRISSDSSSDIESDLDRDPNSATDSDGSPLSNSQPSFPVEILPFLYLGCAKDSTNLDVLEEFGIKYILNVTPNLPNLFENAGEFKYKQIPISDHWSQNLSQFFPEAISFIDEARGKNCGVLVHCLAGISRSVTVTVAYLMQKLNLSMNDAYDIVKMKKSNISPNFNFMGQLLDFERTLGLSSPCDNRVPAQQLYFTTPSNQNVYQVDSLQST
Sequence of Alpha-2C adrenergic receptor (Homo sapiens) (P18825 whole entry, looked up): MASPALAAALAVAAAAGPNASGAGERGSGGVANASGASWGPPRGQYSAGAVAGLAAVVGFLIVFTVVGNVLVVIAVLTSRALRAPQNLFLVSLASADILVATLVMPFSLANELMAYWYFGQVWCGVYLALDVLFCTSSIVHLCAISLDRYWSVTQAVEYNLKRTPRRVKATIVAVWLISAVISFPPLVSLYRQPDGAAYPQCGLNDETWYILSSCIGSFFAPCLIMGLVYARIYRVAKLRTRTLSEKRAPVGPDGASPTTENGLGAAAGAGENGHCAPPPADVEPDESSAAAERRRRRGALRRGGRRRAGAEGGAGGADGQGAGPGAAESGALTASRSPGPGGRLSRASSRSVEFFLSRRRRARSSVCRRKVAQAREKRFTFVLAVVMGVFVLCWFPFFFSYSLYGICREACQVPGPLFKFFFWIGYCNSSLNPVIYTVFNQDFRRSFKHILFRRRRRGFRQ
Sequence of Voltage-gated potassium channel subunit beta-2 (Rattus norvegicus) (P62483 whole entry, looked up): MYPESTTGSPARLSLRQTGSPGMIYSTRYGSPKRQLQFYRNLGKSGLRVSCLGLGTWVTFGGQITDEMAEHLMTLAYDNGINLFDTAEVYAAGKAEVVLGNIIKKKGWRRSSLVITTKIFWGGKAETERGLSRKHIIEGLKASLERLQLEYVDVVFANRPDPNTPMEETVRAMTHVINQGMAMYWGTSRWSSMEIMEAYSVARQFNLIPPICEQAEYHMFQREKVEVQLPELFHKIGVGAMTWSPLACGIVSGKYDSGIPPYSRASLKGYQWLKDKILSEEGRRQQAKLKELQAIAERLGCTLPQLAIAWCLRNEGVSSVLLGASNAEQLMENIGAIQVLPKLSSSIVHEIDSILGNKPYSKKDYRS

With `CCOC(=O)CC(=O)CSc1nc(N)c(C#N)c(-c2ccc(Cl)cc2)c1C#N`, the cell count in assay [1] stood at 405. Also, the inhibition was -9.9% (inactive) in assay [1], -43.1% (inactive) in assay [2], -6.48% (inactive) in assay [4] and -7.76% (inactive) in [9]. This compound displayed a nuclei count in assay [2] of 99.2%. Further, the figures for the z-score in assay [3] (setting [10]), in assay [3] (setting [11]) and in assay [3] (setting [12]) were 1.08, -0.959 and -2.04, respectively. For the same compound, the fluorescence slope in assay [5] is -0.318 (inactive). In assay [6], the NADPH fluorescence slope was 1.7e-05 (inactive). The slope in assay [7] is 0.00603 (inactive). Moreover, the compound was called inactive in assay [8].

In the case of `N#CC1=C(N)NC(SCc2ccc(F)cc2)=C(C#N)C12CCCCC2`, the cell count in assay [1] was 614. For the same compound, the inhibition in assay [1] is -15.5% (inactive); in assay [2], 24.8% (inactive); in [4], 6.04% (inactive); in assay [9] it was -1.21% (inactive). In addition, the nuclei count in assay [2] was determined as 164%. Moreover, the z-score is -0.696 in assay [3] (setting [10]), -0.0167 in assay [3] (setting [11]) and -0.195 in assay [3] (setting [12]). Moreover, in [5], the fluorescence slope was -0.404 (inactive). The NADPH fluorescence slope in [6] is -4.7e-05 (inactive). Also, the slope in assay [7] was 0.0043 (inactive). The call in assay [8] was inactive.

With `CN(C)c1oc(-c2cccs2)nc1C#N`, the cell count in assay [1] is 443. In addition, the inhibition in [1] was -7.1% (inactive); in assay [2], -173% (inactive); in assay [4] it was 6.04% (inactive); in assay [9] it was 4.07% (inactive). This compound also yielded a nuclei count in assay [2] of 157%. Besides, the z-score was 1.44 in assay [3] (setting [10]), 1.03 in assay [3] (setting [11]) and -0.732 in [3] (setting [12]). In assay [5], the fluorescence slope was -0.052 (inactive). Also, the NADPH fluorescence slope in assay [6] was -1.6e-06 (inactive). Besides, the slope in assay [7] was 0.00583 (inactive). For the same compound, the compound was called inactive in [8].

In the case of `C=CCOc1nc2c(c(=O)n(C)c(=O)n2C)n1Cc1ccc(Cl)cc1`, in [1], the cell count stood at 659. For the same compound, the inhibition in [1] is 7.6% (inactive); in assay [2] it was -11.6% (inactive); in assay [4], 27.5% (inactive); in [9], 4.31% (inactive). The compound also displayed a nuclei count in assay [2] of 137%. In addition, the z-score is -0.719 in [3] (setting [10]), 0.0983 in [3] (setting [11]) and 0.628 in assay [3] (setting [12]). Also, the fluorescence slope in assay [5] is -0.516 (inactive). The NADPH fluorescence slope in assay [6] is -0.000102 (inactive). The slope in assay [7] is 0.00536 (inactive). For the same compound, the compound was classed as inactive in assay [8].

Take `COC(=O)CN(c1nc(C)c(Br)c(OC)n1)S(=O)(=O)c1ccc(C)cc1`: in assay [1], the cell count was 598. Besides, the inhibition in assay [1] was 6.5% (inactive); in [2] it was -10.9% (inactive); in assay [4] it was 9.82% (inactive); in assay [9], -5.5% (inactive). The compound also showed a nuclei count in assay [2] of 142%. For the same compound, the z-score was determined as 0.877 in assay [3] (setting [10]), 0.344 in [3] (setting [11]) and 0.387 in [3] (setting [12]). The fluorescence slope in [5] was -0.379 (inactive). The NADPH fluorescence slope in assay [6] is -2.1e-05 (inactive). Moreover, the slope in [7] was 0.0055 (inactive). Moreover, the compound was called inactive in assay [8].

Consider `CCOC(=O)C1Cc2c([nH]c3ccccc23)C(C)N1` (stereo unspecified), for which the cell count in assay [1] is 640. Further, the inhibition in [1] was -12.2% (inactive); in assay [2], -61.9% (inactive); in assay [4], -18.6% (inactive); in [9] it was -12.3% (inactive). In assay [2], this compound yielded a nuclei count of 176%. In addition, the z-score was -0.293 in assay [3] (setting [10]), -0.384 in assay [3] (setting [11]) and -0.135 in [3] (setting [12]). The fluorescence slope in assay [5] was -0.422 (inactive). In addition, the NADPH fluorescence slope in assay [6] was -5.9e-05 (inactive). For the same compound, in assay [7], the slope was 0.00514 (inactive). The compound was called inactive in assay [8].

Turning to `COc1ccc(-c2ncncc2-c2csc(C)n2)c(O)c1`, in assay [1], the cell count stood at 573. The inhibition in assay [1] is -4.5% (inactive); in assay [2] it was -141% (inactive); in assay [4], 1.9e-07% (inactive); in [9] it was 3.68% (inactive). The same compound gave a nuclei count in assay [2] of 135%. The results for the z-score in [3] (setting [10]), in [3] (setting [11]) and in assay [3] (setting [12]) were 0.355, -1.54 and -0.34, respectively. For the same compound, the fluorescence slope in assay [5] was -0.509 (inactive). Further, the NADPH fluorescence slope in assay [6] was -3.3e-05 (inactive). Moreover, the slope in assay [7] is 0.00463 (inactive). For the same compound, in assay [8], the call was inactive.
